The record followed here is ChEMBL document CHEMBL1955761, “Privileged scaffolds or promiscuous binders: a comparative study on rhodanines and related heterocycles in medicinal chemistry” (J Med Chem, 2012).

The target of test [1] is Prothrombin (Bos taurus) (UniProt P00735). Nature of the test: Inhibition of bovine plasma thrombin using Boc-Val-Pro-Arg-AMC as substrate at 25 uM preincubated for 15 mins measured after 10 mins by fluorimetric assay. The method in brief: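 Purchased bovine plasma thrombin at 10 nM final, preincubated 15 min with 25 μM inhibitor; reaction started with 50 μM substrate. Buffer 50 mM Tris-HCl pH 7.5, 150 mM NaCl, 0.05% Tween 20. Triplicate, averaged.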

Test [2] relates to Escherichia coli. Nature of the test: Inhibition of Escherichia coli MurA using PEP as substrate assessed as inorganic phosphate release at 25 uM preincubated for 10 mins measured after 60 mins […].
Test [3] concerns Dengue virus. Nature of the test: Inhibition of Dengue virus NS2B-NS3 protease using Abz-NleKRRS-3-(NO2)Y as substrate at 50 uM preincubated for 15 mins measured every sec for 15 mins by fluorimetric analysis.
Test [4] deals with Escherichia coli. Nature of the test: Inhibition of Escherichia coli MetAP at 10 uM after 15 mins by fluorescence analysis.

Calls of active or inactive are those of the source.

With `COc1ccccc1/C=C1\SC(=O)NC1=O`, the inhibition stood at 11% in test [1], 25% in test [2], 17% in test [3] and 10% in test [4].

Consider `NC(=O)CC[C@@H]1NC(=S)NC1=O`, for which the inhibition entry in test [1] and in test [4] was “inactive” throughout. Further, the inhibition in test [2] was 25%; in test [3], 10%.

`CCCCC/C=C1\SC(=S)NC1=O`: the inhibition in test [1] was found to be 18%; in test [2] it was 14%; in test [3], 35%; in test [4], 21%.

Take `O=C1NC(=O)/C(=C/c2c[nH]c3ccccc23)S1`: the inhibition in test [1] came to 23%; in test [3], 26%; in test [4] it was 10%. The inhibition result in test [2] was “inactive”.

Turning to `O=C1NC(=S)N/C1=C\C1CCCCC1`, the inhibition in test [1] came out at 18%; in test [2] it was 16%; in test [3], 30%; in test [4] it was 20%.

Regarding `O=C1NC(=S)N/C1=C\c1cnc[nH]1`, the inhibition in test [1] came out at 30%; in test [2] it was 57%; in test [3] it was 29%; in test [4], 83%.

For `COc1ccc(/C=C2\SC(=O)NC2=O)cc1`, the inhibition in test [1] came out at 32%; in test [2] it was 84%; in test [3], 19%; in test [4], 11%.

`O=C1NC(=O)/C(=C/c2sccc2Br)S1`: the values for the inhibition in test [1] and in test [2] were 18% and 44%, respectively. Also, the inhibition entry in test [3] and in test [4] was “inactive” in each case.

With `COc1ccc(/C=C/C=C2\SC(=O)NC2=O)cc1`, the inhibition in test [1] was 11%; in test [2], 13%; in test [3] it was 18%. The inhibition result in test [4] was “inactive”.

For the compound `O=C1NC(=O)/C(=C/c2ccccc2)N1`, the inhibition result in test [1] is “inactive”. The inhibition in test [2] worked out at 100%; in test [3], 38%; in test [4] it was 17%.

With `O=C1NC(=O)/C(=C/c2cccs2)S1`, the inhibition in test [1] turned out to be 24%; in test [2] it was 30%; in test [3] it was 11%; in test [4] it was 11%.

Regarding `CC(=O)N1C(=S)NC(=O)[C@@H]1CC(C)C`, the inhibition entry in test [1], in test [2] and in test [3] was “inactive” each time. In test [4], the inhibition was determined as 13%.

`O=C1NC(=S)N/C1=C\c1cc(Br)cs1`: the inhibition is 15% in test [1], 57% in test [2], 42% in test [3] and 11% in test [4].

Turning to `O=C1NC(=S)S/C1=C\c1cnc[nH]1`, the inhibition in test [1] amounted to 31%; in test [2], 18%; in test [3], 53%; in test [4], 18%.

With `O=C1NC(=O)/C(=C/c2ccc(O)c(O)c2)N1`, the inhibition in test [1] stood at 32%; in test [2], 70%; in test [3], 37%; in test [4], 100%.

Regarding `O=C1NC(=S)N/C1=C\C=C\c1ccco1`, the inhibition in test [1] worked out at 38%; in test [2], 69%; in test [3], 37%; in test [4] it was 23%.

As for `CN(C)c1ccc(/C=C2\NC(=S)NC2=O)cc1`, the inhibition in test [1] was 25%; in test [2] it was 51%; in test [3], 42%; in test [4], 75%.

Consider `O=C1NC(=S)N/C1=C\c1c[nH]c2ccccc12`, for which the figures for the inhibition in test [1], in test [2] and in test [3] were 22%, 77% and 55%, respectively. In addition, in test [4], the inhibition entry was “inactive”.

As to `CCCC/C=C/C1NC(=S)NC1=O` (stereo unspecified), the inhibition in test [1] stood at 10%; in test [2], 64%. Further, the inhibition result in test [3] and in test [4] was “inactive” in each case.

Broadly, the inhibition is the drop in the measured response relative to a control, in per cent.
